From ChEMBL document CHEMBL2401619, “Novel small molecule inhibitors targeting the "switch region" of bacterial RNAP: structure-based optimization of a virtual screening hit” (Eur J Med Chem, 2013)
Values after ≈ are worked out from the molar mass of the structure shown.

Key:
[1] = test system: Escherichia coli; assay: Antibacterial activity against Escherichia coli expressing ToLC mutant assessed as growth inhibiiton after 18 hrs; format: functional
Procedure, shortened: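 E. coli TolC (efflux-defective) in LB, start OD600 0.03, compounds predissolved in DMSO (max 1% final); serial dilutions, final 0.02–100 µg/mL, each concentration in duplicate. OD read at compound addition and after 18 h at 37 °C, 50 rpm. MIC = lowest concentration with no detectable growth; mean of two independent runs (three if MIC < 10 µg/mL).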

[2] = Inhibition of Escherichia coli RNAP assessed as incorporation of [5,6-3H]UTP preincubated for 10 mins followed by DNA template and ATP, CTP, GTP, UTP, [5,6-3H]UTP addition measured after 10 mins by scintillation counting analysis
Procedure, shortened: (§1)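 Purchased E. coli RNAP holoenzyme (1 unit, 0.5 µg) with 40 mM Tris-HCl pH 7.5, 150 mM KCl, 10 mM MgCl2, 10 mM DTT, 0.1% CHAPS, RNase inhibitor and compound in 2% DMSO final, preincubated 10 min at 25 °C. Reaction started with religated pcDNA3.1 template (3500 ng), 400 µM ATP/CTP/GTP, 100 µM UTP and 60 nCi [3H]-UTP, then run 10 min at 37 °C. TCA-precipitated RNA counted by scintillation and compared with DMSO controls.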

[3] = test system: Escherichia coli; assay: Inhibition of Escherichia coli RNAP assessed as incorporation of [5,6-3H]UTP at 100 uM preincubated for 10 mins followed by DNA template and ATP, CTP, GTP, UTP, [5,6-3H]UTP addition measured after 10 mins by scintillation counting analysis relative to control; procedure, shortened: as §1
[4] = test system: Staphylococcus aureus; assay: Antibacterial activity against Staphylococcus aureus subsp. aureus Newman assessed as growth inhibiiton after 18 hrs; format: functional
Procedure, shortened: (§2)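 Broth dilution in LB, start OD600 0.03, compounds predissolved in DMSO (max 1% final), serial dilutions 0.02–100 µg/mL tested in duplicate. Incubation 18 h, 37 °C, 50 rpm (200 rpm for PAO1). OD read at start and after incubation. MIC is the lowest concentration with no detectable growth. Values are means of two independent runs, three if MIC <10 µg/mL.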

[5] = Antibacterial activity against Bacillus subtilis subsp. subtilis assessed as growth inhibiiton after 18 hrs; format: functional; procedure, shortened: as §2
[6] = test system: Pseudomonas aeruginosa; assay: Antibacterial activity against Pseudomonas aeruginosa PAO1 assessed as growth inhibiiton after 18 hrs; format: functional; settings: PAO1, 18 h; procedure, shortened: as §2
[7] = test system: Escherichia coli; assay: Antibacterial activity against Escherichia coli K-12 assessed as growth inhibiiton after 18 hrs; format: functional; settings: K-12, 18 h; procedure, shortened: as §2
[8] = test system: Escherichia coli; assay: Inhibition of Escherichia coli RNAP assessed as incorporation of [5,6-3H]UTP at 25 uM preincubated for 10 mins followed by DNA template and ATP, CTP, GTP, UTP, [5,6-3H]UTP addition measured after 10 mins by scintillation counting analysis relative to control; procedure, shortened: as §1

Row | Structure (SMILES) | MIC [1] | IC50 [2] | inhibition [3] | pIC50 [2] | MIC [4] | MIC [5] | MIC [6] | MIC [7] | inhibition [8]
1 | CCCCN(CCc1ccccc1)C(=O)Nc1cc(-c2ccc(Cl)c(Cl)c2)sc1C(=O)O | > 25 µg/mL | 7 µM | – | – | – | – | – | – | –
2 | CC(C)(C)OC(=O)c1c(NC(=O)Nc2ccccc2)sc2c1CCCCCC2 | 33 µg/mL (≈ 82.4 µM) | – | 4% | – | – | – | – | – | –
3 | CCN(Cc1ccccc1)C(=O)Nc1cc(-c2cc(Cl)cc(Cl)c2)sc1C(=O)O | – | 25 µM | – | 4.6 | – | – | – | – | –
4 | CC(C)NC(=O)Nc1cc(-c2ccc(Cl)c(Cl)c2)sc1C(=O)O | 15 µg/mL (≈ 40.2 µM) | – | 26% | – | – | – | – | – | –
5 | CCCCNC(=O)Nc1cc(-c2ccc(Cl)c(Cl)c2)sc1C(=O)O | 13 µg/mL (≈ 33.6 µM) | 91 µM | – | – | – | – | – | – | –
6 | O=C(NCc1ccccc1)Nc1cc(-c2ccc(Cl)c(Cl)c2)sc1C(=O)O | 10 µg/mL (≈ 23.7 µM) | 45 µM | – | – | – | – | – | – | –
7 | CCN(Cc1ccccc1)C(=O)Nc1cc(-c2ccc(Cl)c(CCCCNC(=O)OC)c2)sc1C(=O)O | 25 µg/mL (≈ 45.9 µM) | 20 µM | – | – | – | – | – | – | –
8 | CCCCN(Cc1ccccc1)C(=O)Nc1cc(-c2ccc(Cl)c(Cl)c2)sc1C(=O)O | > 50 µg/mL | 9 µM | – | – | > 50 µg/mL | > 50 µg/mL | > 50 µg/mL | > 50 µg/mL | –
9 | CCCCN(C(=O)Nc1cc(-c2ccc(Cl)c(Cl)c2)sc1C(=O)O)c1ccccc1 | > 25 µg/mL | 14 µM | – | – | – | – | – | – | –
10 | O=C(Nc1ccccc1)Nc1cc(-c2ccc(Cl)c(Cl)c2)sc1C(=O)O | 12 µg/mL (≈ 29.5 µM) | 25 µM | – | – | 6 µg/mL (≈ 14.7 µM) | 12 µg/mL (≈ 29.5 µM) | > 50 µg/mL | > 50 µg/mL | –
11 | CCN(Cc1ccccc1)C(=O)Nc1cc(-c2ccc(C(F)(F)F)cc2)sc1C(=O)O | 21 µg/mL (≈ 46.8 µM) | 51 µM | – | 4.29 | – | – | – | – | –
12 | CCCC/C(C)=C/C=C(\C)C(=O)c1c(O)cc([C@H](C)CC/C=C/NC(=O)OC)oc1=O [MYXOPYRONIN B] | 0.8 µg/mL (≈ 1.85 µM) | 0.35 µM | – | – | 0.5 µg/mL (≈ 1.16 µM) | 0.9 µg/mL (≈ 2.09 µM) | > 25 µg/mL | > 25 µg/mL | –
13 | CCN(Cc1ccccc1)C(=O)Nc1cc(-c2cccc(C(F)(F)F)c2)sc1C(=O)O | 38 µg/mL (≈ 84.7 µM) | 53 µM | – | 4.28 | – | – | – | – | –
14 | CN(Cc1ccccc1)C(=O)Nc1cc(-c2ccc(Cl)c(Cl)c2)sc1C(=O)O | 5 µg/mL (≈ 11.5 µM) | – | 12% | – | – | – | – | – | –
15 | CO[C@H]1/C=C/O[C@@]2(C)Oc3c(C)c(O)c4c(O)c(c(/C=N/N5CCN(C)CC5)c(O)c4c3C2=O)NC(=O)/C(C)=C\C=C\[C@H](C)[C@H](O)[C@@H](C)[C@@H](O)[C@@H](C)[C@H](OC(C)=O)[C@@H]1C [RIFAMPIN] | 5 µg/mL (≈ 6.08 µM) | 0.03 µM | – | – | 0.02 µg/mL (≈ 0.0243 µM) | 4.8 µg/mL (≈ 5.83 µM) | 13 µg/mL (≈ 15.8 µM) | 7 µg/mL (≈ 8.51 µM) | –
16 | NC(=O)Nc1cc(-c2ccc(Cl)c(Cl)c2)sc1C(=O)O | > 25 µg/mL | – | 26% | – | – | – | – | – | –
17 | O=C(NCCc1ccccc1)Nc1cc(-c2ccc(Cl)c(Cl)c2)sc1C(=O)O | 8 µg/mL (≈ 18.4 µM) | 26 µM | – | – | 6 µg/mL (≈ 13.8 µM) | 7 µg/mL (≈ 16.1 µM) | > 25 µg/mL | > 25 µg/mL | –
18 | CCCCCCNC(=O)Nc1cc(-c2ccc(Cl)c(Cl)c2)sc1C(=O)O | > 25 µg/mL | 19 µM | – | – | – | – | – | – | –
19 | CCN(Cc1ccccc1)C(=O)Nc1cc(-c2ccc(Cl)c(C(F)(F)F)c2)sc1C(=O)O | 12 µg/mL (≈ 24.8 µM) | 21 µM | – | 4.68 | 5 µg/mL (≈ 10.4 µM) | 20 µg/mL (≈ 41.4 µM) | > 50 µg/mL | > 50 µg/mL | –

Row | Structure (SMILES) | MIC [1] | IC50 [2] | inhibition [3] | pIC50 [2] | MIC [4] | MIC [5] | MIC [6] | MIC [7] | inhibition [8]
20 | CCN(C(=O)Nc1cc(-c2ccc(Cl)c(Cl)c2)sc1C(=O)O)c1ccccc1 | 16 µg/mL (≈ 36.8 µM) | 36 µM | – | – | – | – | – | – | –
21 | CCCN(CCc1ccccc1)C(=O)Nc1cc(-c2ccc(Cl)c(Cl)c2)sc1C(=O)O | > 25 µg/mL | 12 µM | – | – | – | – | – | – | –
22 | CCN(Cc1ccccc1)C(=O)Nc1cc(-c2ccc(Cl)cc2Cl)sc1C(=O)O | 8 µg/mL (≈ 17.8 µM) | 32 µM | – | 4.49 | 12 µg/mL (≈ 26.7 µM) | 10 µg/mL (≈ 22.3 µM) | > 50 µg/mL | > 50 µg/mL | –
23 | O=C(O)c1sc(-c2ccc(Cl)c(Cl)c2)cc1NC(=O)N(Cc1ccccc1)Cc1ccccc1 | > 25 µg/mL | 6 µM | – | – | 3 µg/mL (≈ 5.87 µM) | > 25 µg/mL | > 25 µg/mL | > 25 µg/mL | –
24 | CCN(Cc1ccccc1)C(=O)Nc1cc(-c2ccc([N+](=O)[O-])cc2)sc1C(=O)O | 23 µg/mL (≈ 54.1 µM) | 73 µM | – | 4.14 | – | – | – | – | –
25 | O=C(Nc1ccccc1)Nc1sc2c(c1C(=O)O)CCCCCC2 | > 25 µg/mL | – | – | – | – | – | – | – | 3%
26 | CCN(Cc1ccccc1)C(=O)Nc1cc(-c2cc(Cl)ccc2Cl)sc1C(=O)O | 9 µg/mL (≈ 20 µM) | 35 µM | – | 4.46 | – | – | – | – | –
27 | CCN(Cc1ccccc1)C(=O)Nc1cc(-c2ccccc2)sc1C(=O)O | 17 µg/mL (≈ 44.7 µM) | 292 µM | – | 3.52 | – | – | – | – | –
28 | CCCCCNC(=O)Nc1cc(-c2ccc(Cl)c(Cl)c2)sc1C(=O)O | 10 µg/mL (≈ 24.9 µM) | 35 µM | – | – | > 25 µg/mL | 8 µg/mL (≈ 19.9 µM) | > 25 µg/mL | > 25 µg/mL | –
29 | CCN(Cc1ccccc1)C(=O)Nc1cc(-c2ccc(Cl)cc2)sc1C(=O)OC | > 25 µg/mL | – | – | – | – | – | – | – | 2%
30 | CCCN(Cc1ccccc1)C(=O)Nc1cc(-c2ccc(Cl)c(Cl)c2)sc1C(=O)O | > 25 µg/mL | 14 µM | – | – | – | – | – | – | –
31 | CCN(Cc1ccccc1)C(=O)Nc1cc(-c2ccc(C)cc2)sc1C(=O)O | 21 µg/mL (≈ 53.2 µM) | 137 µM | – | 3.86 | – | – | – | – | –
32 | CN(C(=O)Nc1cc(-c2ccc(Cl)c(Cl)c2)sc1C(=O)O)c1ccccc1 | 9 µg/mL (≈ 21.4 µM) | 45 µM | – | – | – | – | – | – | –
33 | CCN(Cc1ccccc1)C(=O)Nc1cc(-c2ccc(OC)cc2)sc1C(=O)O | 15 µg/mL (≈ 36.5 µM) | 240 µM | – | 3.62 | – | – | – | – | –
34 | CCN(Cc1ccccc1)C(=O)Nc1cc(-c2cccc([N+](=O)[O-])c2)sc1C(=O)O | 22 µg/mL (≈ 51.7 µM) | 80 µM | – | 4.1 | – | – | – | – | –
35 | CCN(Cc1ccccc1)C(=O)Nc1cc(-c2ccc(Cl)cc2)sc1C(=O)O | 11 µg/mL (≈ 26.5 µM) | 75 µM | – | 4.12 | – | – | – | – | –
36 | CCN(Cc1ccccc1)C(=O)Nc1cc(-c2ccc(C#N)cc2)sc1C(=O)O | 25 µg/mL (≈ 61.7 µM) | 133 µM | – | 3.88 | – | – | – | – | –
37 | CCN(Cc1ccccc1)C(=O)Nc1cc(-c2ccc(OC(F)(F)F)cc2)sc1C(=O)O | 21 µg/mL (≈ 45.2 µM) | 45 µM | – | 4.35 | 9 µg/mL (≈ 19.4 µM) | 20 µg/mL (≈ 43.1 µM) | > 100 µg/mL | > 100 µg/mL | –
